# Calls of active or inactive are those of the source. The rule behind the calls is not given here.
# Columns and labels:
# Liver [1] = test: Drug metabolism in human liver microsomes assessed as pyridine N-oxidation by measuring 7-(4-(pyridin-3-yl)-1H-1,2,3-triazol-1-yl)heptanoic acid formation after 60 mins in presence of NADPH-regenerating system by LC-UV analysis; format: ADME, microsome
# Method in brief: (§1)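 Metabolites were characterized by LC-ESI-MSn on supernatants of 60 min, 37 °C incubations. Each used 50 μM substrate with rat or human liver microsomes (1.0 mg/ml protein) in 50 mM Tris-HCl pH 7.4 with 3.3 mM MgCl2, 1% acetonitrile and an NADPH-regenerating system. Reactions were quenched with cold acetonitrile and centrifuged.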
# [2] = target: Nicotinamide phosphoribosyltransferase (Mus musculus, UniProt Q99KQ4); test: Inhibition of recombinant mouse NAMPT expressed in bacterial expression system using nicotinamide as substrate after 1 hr by fluorescence based NMNAT-3 enzyme coupled assay
# Liver [3] = test: Drug metabolism in human liver microsomes assessed as pyridine N-oxidation by measuring biphenyl-2-carboxamide formation after 60 mins in presence of NADPH-regenerating system by LC-UV analysis; format: ADME, microsome; conditions: 1 h; method in brief: as §1
# Liver [4] = test: Drug metabolism in Wistar Han rat liver microsomes assessed as pyridine N-oxidation by measuring biphenyl-2-carboxamide formation after 60 mins in presence of NADPH-regenerating system by LC-UV analysis; format: ADME, microsome; conditions: 1 h; method in brief: as §1
# Liver [5] = test: Drug metabolism in Wistar Han rat liver microsomes assessed as pyridine N-oxidation by measuring 7-(4-(pyridin-3-yl)-1H-1,2,3-triazol-1-yl)heptanoic acid formation after 60 mins in presence of NADPH-regenerating system by LC-UV analysis; format: ADME, microsome; method in brief: as §1
# SH-SY5Y = test: Cytotoxicity against human SH-SY5Y cells assessed as reduction in cell viability after 56 hrs by MTT assay; format: functional, cell-based
# Mus musculus [6] = test: In vivo inhibition of NAMPT in DNBS-induced BALB/c mouse colitis model assessed as reduction in mucosal congestion at 20 mg/kg, ip bid administered for 3 days post DNBS challenge; format: functional, organism-based
# Mus musculus [7] = test: In vivo inhibition of NAMPT in DNBS-induced BALB/c mouse colitis model assessed as reduction in erosion at 20 mg/kg, ip bid administered for 3 days post DNBS challenge; format: functional, organism-based
# Mus musculus [8] = test: In vivo inhibition of NAMPT in DNBS-induced BALB/c mouse colitis model assessed as reduction in loss of body weight at 20 mg/kg, ip bid administered for 3 days post DNBS challenge; format: functional, organism-based
# Mus musculus [9] = test: In vivo inhibition of NAMPT in DNBS-induced BALB/c mouse colitis model assessed as reduction in neutrophil infiltration by measuring myeloperoxidase levels at 20 mg/kg, ip bid administered for 3 days post DNBS challenge by ELISA; format: functional, organism-based
# Mus musculus [10] = test: In vivo inhibition of NAMPT in DNBS-induced BALB/c mouse colitis model assessed as reduction in hemorrhagic ulcerations at 20 mg/kg, ip bid administered for 3 days post DNBS challenge; format: functional, organism-based
# Liver [11] = test: Drug level in human liver microsomes treated with N-(7-(4-(Pyridin-3-yl)-1H-1,2,3-triazol-1-yl)heptyl)-[1,1'-biphenyl]-2-carboxamide after 60 mins in presence of NADPH-regenerating system by LC-UV analysis; format: ADME, microsome
# Method in brief: (§2)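 Substrate at 50 μM final, with rat or human liver microsomes at 1.0 mg/ml protein, in 50 mM Tris-HCl pH 7.4. Mix held 3.3 mM MgCl2, 1% acetonitrile and an NADPH-regenerating system (1.3 mM β-NADP, 3.3 mM glucose 6-phosphate, 0.4 U/ml G6PDH). Shaken 60 min at 37 °C, stopped with ice-cold acetonitrile. LC-UV gave % residual substrate versus a no-microsome control, mean of two replicates.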
# Liver [12] = test: Drug level in Wistar Han rat liver microsomes treated with N-(7-(4-(Pyridin-3-yl)-1H-1,2,3-triazol-1-yl)heptyl)-[1,1'-biphenyl]-2-carboxamide after 60 mins in presence of NADPH-regenerating system by LC-UV analysis; format: ADME, microsome; method in brief: as §2
# Liver [13] = test: Drug level in Wistar Han rat liver microsomes treated with N-(biphenyl-2-yl)-8-(4-(pyridin-3-yl)-1H-1,2,3-triazol-1-yl)octanamide after 60 mins by LC-ESI-MS analysis; format: ADME, microsome
# Liver [14] = test: Drug level in human liver microsomes treated with N-(biphenyl-2-yl)-8-(4-(pyridin-3-yl)-1H-1,2,3-triazol-1-yl)octanamide after 60 mins by LC-ESI-MS analysis; format: ADME, microsome
# [15] = Homo sapiens, SH-SY5Y, 56 h, read-out: EC50
# Nicotinamide phosphoribosyltransferase, sequence (Q99KQ4 whole entry): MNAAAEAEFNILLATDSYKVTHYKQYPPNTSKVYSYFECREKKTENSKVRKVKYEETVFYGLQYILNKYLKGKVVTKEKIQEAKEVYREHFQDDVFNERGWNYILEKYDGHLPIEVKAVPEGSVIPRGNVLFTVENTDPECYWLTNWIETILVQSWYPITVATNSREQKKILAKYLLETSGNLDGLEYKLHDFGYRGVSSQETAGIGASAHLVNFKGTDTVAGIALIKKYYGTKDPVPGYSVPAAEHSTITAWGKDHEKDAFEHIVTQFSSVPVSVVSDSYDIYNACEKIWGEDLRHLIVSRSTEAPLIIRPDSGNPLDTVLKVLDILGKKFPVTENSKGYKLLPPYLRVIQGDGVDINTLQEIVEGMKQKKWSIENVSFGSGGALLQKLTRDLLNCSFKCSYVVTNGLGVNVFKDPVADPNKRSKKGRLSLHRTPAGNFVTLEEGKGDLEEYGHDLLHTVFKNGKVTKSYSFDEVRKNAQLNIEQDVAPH
smiles,measurement,setting,value
[O-][n+]1cccc(-c2cn(CCCCCCOc3ccccc3-c3ccccc3)nn2)c1,Drug metabolism,Liver [1],Metabolite_Detected
same,IC50,[2],Not Active
same,Drug metabolism,Liver [3],Metabolite_Detected
same,Drug metabolism,Liver [4],Metabolite_Detected
same,Drug metabolism,Liver [5],Metabolite_Detected
same,EC50,SH-SY5Y; sh-sy5y,Not Active
C[C@@H]1C[C@H]2[C@@H]3CCC4=CC(=O)C=C[C@]4(C)[C@@]3(F)[C@@H](O)C[C@]2(C)[C@@]1(O)C(=O)CO,inhibition,Mus musculus [6],Active
same,inhibition,Mus musculus [7],Active
same,inhibition,Mus musculus [8],Active
same,inhibition,Mus musculus [9],Active
same,inhibition,Mus musculus [10],Active
c1ccc(-c2ccccc2OCCCCCCCn2cc(-c3cccnc3)nn2)cc1,IC50,[2]; read-out: IC50,31.3 nM
same,EC50,SH-SY5Y; [15],15 nM
c1ccc(-c2ccccc2OCCCCCCCCn2cc(-c3cccnc3)nn2)cc1,IC50,[2]; read-out: IC50,25.4 nM
same,EC50,SH-SY5Y; [15],8.2 nM
O=C(NCCCCCCCn1cc(-c2cccnc2)nn1)Nc1ccccc1-c1ccccc1,IC50,[2]; read-out: IC50,32.4 nM
same,EC50,SH-SY5Y; [15],7 nM
c1ccc(-c2ccccc2CNCCCCCCn2cc(-c3cccnc3)nn2)cc1,EC50,SH-SY5Y; [15],202 nM
O=C(O)CCCCCCn1cc(-c2cccnc2)nn1,Drug metabolism,Liver [11],Metabolite_Detected
same,Drug metabolism,Liver [12],Metabolite_Detected
O=C(NCCCCCCn1cc(-c2cccnc2)nn1)c1ccccc1-c1ccccc1,EC50,SH-SY5Y; [15],22.2 nM
O=C(O)CCCCCCCn1cc(-c2cccnc2)nn1,Drug metabolism,Liver [13],Metabolite_Detected
same,Drug metabolism,Liver [14],Metabolite_Detected
O=C(NCCCCCCCCn1cc(-c2cccnc2)nn1)Nc1ccccc1-c1ccccc1,EC50,SH-SY5Y; [15],154 nM
c1ccc(-c2ccccc2-n2cc(CCCCCCCc3cn(-c4cccnc4)nn3)nn2)cc1,EC50,SH-SY5Y; [15],> 500 nM
NC(=O)c1ccccc1-c1ccccc1,Drug metabolism,Liver [11],Metabolite_Detected
same,Drug metabolism,Liver [12],Metabolite_Detected
c1ccc(-c2ccccc2-c2cn(CCCCCCCCn3cc(-c4cccnc4)nn3)nn2)cc1,EC50,SH-SY5Y; [15],74.5 nM
O=S(=O)(NCCCCCCCn1cc(-c2cccnc2)nn1)c1ccccc1Br,EC50,SH-SY5Y; [15],162 nM
O=S(=O)(NCCCCCCn1cc(-c2cccnc2)nn1)c1ccccc1Br,EC50,SH-SY5Y; [15],175 nM
O=S(=O)(NCCCCCCCCn1cc(-c2cccnc2)nn1)c1ccccc1Br,EC50,SH-SY5Y; [15],171 nM
O=S(=O)(NCCCCCCCCn1cc(-c2cccnc2)nn1)c1ccccc1-c1ccccc1,IC50,[2]; read-out: IC50,47 nM
same,EC50,SH-SY5Y; [15],12.6 nM
O=C(Nc1ccccc1-c1ccccc1)OCCCCCCCn1cc(-c2cccnc2)nn1,EC50,SH-SY5Y; [15],36 nM
O=C(CCCCCCCc1nnc(-c2cccnc2)o1)Nc1ccccc1-c1ccccc1,EC50,SH-SY5Y; [15],370 nM
O=C(CCCCCCCc1cc(-c2cccnc2)[nH]n1)Nc1ccccc1-c1ccccc1,EC50,SH-SY5Y; [15],384 nM
O=C(NCCCCCCCn1cc(-c2ccc[n+]([O-])c2)nn1)c1ccccc1-c1ccccc1,Drug metabolism,Liver [1],Metabolite_Detected
same,IC50,[2],Not Active
same,Drug metabolism,Liver [3],Metabolite_Detected
same,Drug metabolism,Liver [4],Metabolite_Detected
same,Drug metabolism,Liver [5],Metabolite_Detected
same,EC50,SH-SY5Y; sh-sy5y,Not Active
